Source: publication PMC6681659 (Bioorganic & medicinal chemistry letters, 2018)

Assays:
Kif15-N700 [1] = target: T1, Kif15-N700 (Homo sapiens, UniProt Q9NS87); test: MT gliding assay with Kif15-N700; type: biochemical; details: for effect on Kif15-driven MT gliding at a single concentration: GW108X 10 μM for 1 minute, Kif15-IN-1 1.72 μM; for reversibility of Kif15 inhibition in MT gliding assay: wash out experiment; for Kif15 MT gliding inhibition (SAR, in words): 750 nM
T1 sequence (Q9NS87 1-700 limits assumed): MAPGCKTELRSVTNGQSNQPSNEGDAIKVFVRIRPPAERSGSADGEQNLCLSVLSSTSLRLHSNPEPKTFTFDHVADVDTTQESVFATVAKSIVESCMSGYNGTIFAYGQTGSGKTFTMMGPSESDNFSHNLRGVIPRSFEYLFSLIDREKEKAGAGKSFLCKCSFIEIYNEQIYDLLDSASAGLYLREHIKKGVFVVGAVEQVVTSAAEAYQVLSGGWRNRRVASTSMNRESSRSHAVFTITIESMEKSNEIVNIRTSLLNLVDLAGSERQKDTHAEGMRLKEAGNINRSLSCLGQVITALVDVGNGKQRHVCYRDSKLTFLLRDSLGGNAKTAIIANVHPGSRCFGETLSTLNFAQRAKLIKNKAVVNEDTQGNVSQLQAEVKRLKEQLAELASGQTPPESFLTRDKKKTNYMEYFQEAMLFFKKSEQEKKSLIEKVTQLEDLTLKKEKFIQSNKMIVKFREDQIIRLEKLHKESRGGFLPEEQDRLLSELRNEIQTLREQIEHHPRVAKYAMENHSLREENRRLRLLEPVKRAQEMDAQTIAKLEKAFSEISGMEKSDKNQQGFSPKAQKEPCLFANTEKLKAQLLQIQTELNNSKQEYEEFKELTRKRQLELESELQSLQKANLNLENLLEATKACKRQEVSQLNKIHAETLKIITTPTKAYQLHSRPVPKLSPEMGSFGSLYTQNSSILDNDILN
Method in brief: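 Motility assay in which Kif15-N700 glides fluorescent MTs, scored by gliding velocity. The SAR screen used 750 nM test compound in triplicate (some in duplicate), with n ≥ 30 measurements per replicate. Concentration-response series ran 10 to 0.2 μM (12 concentrations) or 30 to 0.1 μM (5 concentrations). For reversibility, gliding was started in DMSO, then 10 μM compound was added for 1 minute, followed by a double wash-out.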

KIRC-1 cells = test: Spindle monopolarity in K5I-resistant KIRC-1 cells; type: cell-based
TP53−/− RPE-1 cells = test: Spindle morphology; type: cell-based; details: 25 μM
Method in brief: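 TP53−/− RPE-1 cells were exposed to 25 μM test compound or DMSO for 24 h and stained for tubulin, Kif15 and DNA. Pre-anaphase microtubule arrays were scored for bipolarity, in triplicate with at least 100 cells per replicate; spindle lengths were compared with DMSO-treated cells.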

Kif15-N700 [2] = target: T1, Kif15-N700; test: MT-stimulated ATPase activity of Kif15-N700 at varying ATP or MT concentrations; type: biochemical; details: for mode of inhibition with respect to ATP: Lineweaver-Burk analysis
RPE-1 cells = details: cited from earlier work
Kif15 = target: T2, Kif15 (Homo sapiens, UniProt Q9NS87); test: Kif15 localization and protein level in RPE-1 cells; type: cell-based; details: 25 μM
T2 sequence (Q9NS87 1-1388): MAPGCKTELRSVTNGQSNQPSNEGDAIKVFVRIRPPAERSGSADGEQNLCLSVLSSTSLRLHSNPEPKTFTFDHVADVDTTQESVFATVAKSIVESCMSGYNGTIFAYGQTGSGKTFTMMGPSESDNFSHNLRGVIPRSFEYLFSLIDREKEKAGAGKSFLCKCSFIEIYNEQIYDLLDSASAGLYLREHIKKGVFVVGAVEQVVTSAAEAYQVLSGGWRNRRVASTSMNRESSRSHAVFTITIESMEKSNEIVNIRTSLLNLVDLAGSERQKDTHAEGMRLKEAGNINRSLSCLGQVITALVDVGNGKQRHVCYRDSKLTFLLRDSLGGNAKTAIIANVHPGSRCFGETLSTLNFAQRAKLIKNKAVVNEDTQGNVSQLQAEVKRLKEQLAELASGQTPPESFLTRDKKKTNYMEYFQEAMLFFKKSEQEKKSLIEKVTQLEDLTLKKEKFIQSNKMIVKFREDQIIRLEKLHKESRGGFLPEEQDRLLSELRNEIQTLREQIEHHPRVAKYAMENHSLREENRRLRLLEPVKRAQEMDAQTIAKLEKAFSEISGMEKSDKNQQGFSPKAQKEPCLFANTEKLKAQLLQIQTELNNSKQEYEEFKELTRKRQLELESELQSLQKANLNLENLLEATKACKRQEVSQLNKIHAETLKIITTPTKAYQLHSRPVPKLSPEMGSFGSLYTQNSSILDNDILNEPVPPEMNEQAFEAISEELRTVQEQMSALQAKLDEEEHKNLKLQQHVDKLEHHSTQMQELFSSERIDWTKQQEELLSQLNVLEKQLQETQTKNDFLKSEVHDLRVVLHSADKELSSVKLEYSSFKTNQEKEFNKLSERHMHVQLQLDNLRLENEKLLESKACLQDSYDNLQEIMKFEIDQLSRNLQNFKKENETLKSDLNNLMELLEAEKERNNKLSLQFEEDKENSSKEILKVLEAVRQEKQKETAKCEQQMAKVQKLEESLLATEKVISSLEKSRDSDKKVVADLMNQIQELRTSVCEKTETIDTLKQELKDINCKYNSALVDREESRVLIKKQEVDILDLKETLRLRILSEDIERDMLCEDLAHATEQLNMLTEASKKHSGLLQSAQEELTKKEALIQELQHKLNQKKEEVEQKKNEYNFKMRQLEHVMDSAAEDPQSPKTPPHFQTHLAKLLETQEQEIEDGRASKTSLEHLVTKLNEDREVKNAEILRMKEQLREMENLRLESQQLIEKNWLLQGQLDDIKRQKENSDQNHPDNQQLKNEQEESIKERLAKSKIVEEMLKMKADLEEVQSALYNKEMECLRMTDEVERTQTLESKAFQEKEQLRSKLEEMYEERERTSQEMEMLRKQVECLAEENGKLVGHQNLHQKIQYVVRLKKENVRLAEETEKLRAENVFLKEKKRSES
Method in brief: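 TP53−/− RPE-1 cells were exposed to the test compound at 25 μM or to DMSO for 24 h, then immunostained for Kif15, tubulin and DNA. Imaging used max-intensity z-projections or single optical sections. Spindle-bound Kif15 was quantified on metaphase MTs as the ratio of Kif15 to tubulin fluorescence intensity. 25–30 cells were analysed, pooled from triplicate experiments.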

[3] = ATP varied, high MT concentration

With `O=C1Nc2ccc(C(=O)c3ccco3)cc2/C1=C/c1cc(Cl)c(O)c(Cl)c1` [GW108X] the “effect on Kif15-driven MT gliding at a single concentration” value (Kif15-N700 [1]) was “eliminate MT gliding”, the “reversibility of Kif15 inhibition in MT gliding assay” value (Kif15-N700 [1]) was “reversible” and the “dose dependence of block of spindle assembly” value (KIRC-1 cells) was “dose-dependent”. For the same compound, the “spindle length (effect in words)” value (TP53−/− RPE-1 cells) was “unaffected”, the “change in KM^ATP” value (Kif15-N700 [2]; [3]) was “no change” and the “change in Vmax” value (Kif15-N700 [2]; [3]) was “decrease”. The “mode of inhibition with respect to ATP” value (Kif15-N700 [2]) was “not competing with ATP binding” and the “change in KM^MT” value (Kif15-N700 [2]; MT varied, saturating ATP) was “increase”.

In the case of `O=C1Nc2ccc(C(=O)c3ccco3)cc2/C1=C/c1cc(Cl)c(O)c(Br)c1` [Compound 7], the “Kif15 MT gliding inhibition (SAR, in words)” value (from here on “Kif15 MT gliding inhibition”) (Kif15-N700 [1]) is reported as “intermediary inhibition”.

With `O=C1Nc2ccc(C(=O)c3ccco3)cc2/C1=C/c1cc(I)c(O)c(I)c1` [Compound 5] the “Kif15 MT gliding inhibition” value (Kif15-N700 [1]) was “not as well tolerated”.

In the case of `O=C1Nc2ccc(C(=O)c3ccco3)cc2/C1=C/c1cc(Br)cc(Br)c1` [Compound 8], the “Kif15 MT gliding inhibition” value (Kif15-N700 [1]) is reported as “abolished activity”.

For `O=C1Nc2ccc(C(=O)c3ccco3)cc2/C1=C/c1cc(F)c(O)c(Br)c1` [Compound 6], the “Kif15 MT gliding inhibition” value (Kif15-N700 [1]) was “intermediary inhibition”.

In the case of `Cc1cc(/C=C2\C(=O)Nc3ccc(C(=O)c4ccco4)cc32)cc(C)c1O` [Compound 9], the “Kif15 MT gliding inhibition” value (Kif15-N700 [1]) is reported as “reduced in activity”.

For BRD9876, the “effect on spindle integrity” value (RPE-1 cells) is listed as “does not cause spindle collapse”.

For `CCOC(=O)c1sc(NC(=O)[C@H](C(C)C)n2c(=O)[nH]c3ccccc3c2=O)nc1C` [Kif15-IN-1, reference compound], the “effect on Kif15-driven MT gliding at a single concentration” value (Kif15-N700 [1]) was “abolishes Kif15-driven MT gliding”, the “reversibility of Kif15 inhibition in MT gliding assay” value (Kif15-N700 [1]) was “reversible” and the “change in KM^ATP” value (Kif15-N700 [2]; [3]) was “increase”. The “mode of inhibition with respect to ATP” value (Kif15-N700 [2]) was “competes with ATP binding” and the “effect on spindle-bound levels of Kif15” value (Kif15) was “did not reduce”.

For `COc1c(Br)cc(/C=C2\C(=O)Nc3ccc(C(=O)c4ccco4)cc32)cc1Br` [Compound 10], the “Kif15 MT gliding inhibition” value (Kif15-N700 [1]) was “abolished activity”.
